Screening data (PubChem)
A selection follows.
Apaf-1 act: activators of human Apaf-1 apoptosome; O14727; Apaf-1 apoptosome caspase-3 activation, DEVD-Rh110 fluorescence; hits give low values; activity change, negative = activation, % at 20 µM; 330,000 compounds, 0.31% hits; AID 489031;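 active = activity change at or below -40% at 20 µM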
Target sequence (O14727 whole entry, looked up): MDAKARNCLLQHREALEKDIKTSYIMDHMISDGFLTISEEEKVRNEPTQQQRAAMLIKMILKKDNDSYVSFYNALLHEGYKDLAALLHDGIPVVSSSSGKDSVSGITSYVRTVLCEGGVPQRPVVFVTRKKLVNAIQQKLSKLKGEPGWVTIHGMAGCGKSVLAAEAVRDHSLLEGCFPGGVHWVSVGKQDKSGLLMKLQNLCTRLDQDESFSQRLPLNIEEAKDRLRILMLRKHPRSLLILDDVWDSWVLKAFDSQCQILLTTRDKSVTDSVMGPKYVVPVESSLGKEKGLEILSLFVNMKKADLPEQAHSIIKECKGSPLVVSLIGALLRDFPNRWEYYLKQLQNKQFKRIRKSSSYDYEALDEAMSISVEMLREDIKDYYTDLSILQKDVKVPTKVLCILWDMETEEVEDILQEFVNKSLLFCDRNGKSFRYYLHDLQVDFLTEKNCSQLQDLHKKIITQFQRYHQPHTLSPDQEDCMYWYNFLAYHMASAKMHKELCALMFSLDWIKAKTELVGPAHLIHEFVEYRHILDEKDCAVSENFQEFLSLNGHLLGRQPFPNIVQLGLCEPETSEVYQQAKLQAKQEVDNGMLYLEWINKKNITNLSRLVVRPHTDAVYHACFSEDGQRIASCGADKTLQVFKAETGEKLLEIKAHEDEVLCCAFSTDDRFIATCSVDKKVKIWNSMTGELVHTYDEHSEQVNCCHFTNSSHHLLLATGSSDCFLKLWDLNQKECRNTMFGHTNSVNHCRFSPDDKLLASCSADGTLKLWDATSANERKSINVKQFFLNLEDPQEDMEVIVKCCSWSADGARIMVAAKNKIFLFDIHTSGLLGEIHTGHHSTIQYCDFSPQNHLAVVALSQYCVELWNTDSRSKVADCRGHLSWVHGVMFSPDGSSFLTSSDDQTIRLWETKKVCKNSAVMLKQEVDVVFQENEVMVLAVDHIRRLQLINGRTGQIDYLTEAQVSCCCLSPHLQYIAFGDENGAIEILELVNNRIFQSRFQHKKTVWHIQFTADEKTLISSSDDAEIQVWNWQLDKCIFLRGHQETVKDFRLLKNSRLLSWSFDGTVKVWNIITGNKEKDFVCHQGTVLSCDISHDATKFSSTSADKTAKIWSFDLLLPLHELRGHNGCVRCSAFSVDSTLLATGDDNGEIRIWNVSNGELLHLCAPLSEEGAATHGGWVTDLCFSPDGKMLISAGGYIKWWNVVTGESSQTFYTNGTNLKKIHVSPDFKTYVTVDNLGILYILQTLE
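Assay system – biochemical Apaf-1 apoptosome reconstitution · Medium – 20 mM HEPES buffer, pH 7.5, containing CHAPS and BSA · Incubation – 30 min preincubation, 50 min reaction, room temperature · Measured by – Caspase-3-released Rh110 fluorescence, 540 nm emission, 480 nm excitation · Read-out – Caspase-3 cleavage activity downstream of Apaf-1 activation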
Rh110 interf act: Rh110 signal interference in Apaf-1 activator counter-screen; 980 tested, under 10 active; fluorescence interference (activity change), % at 20 µM, hits read low; Rh110 fluorescence interference, quenched caspase reaction, Ex480/Em540; shares compounds with Apaf-1 act;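 active = mean activity change at or below -40% when tested at 20 µM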
Apaf-1 act conf2: Apaf-1 (human) activation, single-dose confirmed; 980 compounds, 5% hits; shares compounds with Apaf-1 act; activity change, negative = activation, % at 20 µM; AID 504617; reconstituted apoptosome caspase-3 activity, DEVD-Rh110 fluorescence; hits give low values;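 active = mean activity change at or below -40%, meaning activation of 40% or more, at 20 µM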
* marks the source's active call; other numbers are inactive results; nt = no result shown.

SMILES | Apaf-1 act | Rh110 interf act | Apaf-1 act conf2
COC(=O)c1ccccc1S(=O)(=O)N1CCC(C(=O)N2CCC2)CC1 | 55 | nt | nt
C/C(=N\NC(=O)Cc1cc(=O)[nH][nH]1)c1cccc([N+](=O)[O-])c1 | 51 | nt | nt
CC(Cn1nnc2ccccc21)C(=O)O (stereo not given) | -107* | 15 | -14
Cc1cc(C(=O)Nc2ccccc2N2CCCCC2)no1 | -512* | 8 | 17
COc1ccc(/C=N/n2c(C)nc3sc(C)c(C)c3c2=O)cc1OC | -145* | 15 | 12
Cc1cc(C)c(C(N)=O)c(Nc2cccc3ccccc23)n1 | 96 | nt | nt
CC1CN(Cc2c(O)ccc3c2oc(=O)c2ccccc23)CC(C)O1 (stereo not given) | 44 | nt | nt
O=C(c1ccc2ncsc2c1)N1CCCC(C(F)(F)F)C1 (stereo not given) | 42 | nt | nt
COc1ccccc1-c1sc2ccccc2c1-c1ccc(OCCN2CCCCC2)cc1 | 62 | nt | nt
COc1ccccc1-c1oc2ccccc2c1C#CC1(N)CCCCC1 | 68 | nt | nt
CCOc1ccc(NC(=O)CC2C(=O)N(c3ccccc3)C(=S)N2Cc2ccccn2)cc1 (stereo not given) | -44* | 8 | 10
CC(C)(C)OC(=O)[C@H](Cc1ccccc1)NC(=O)c1nc[nH]c1C(=O)N[C@@H](CCCCN)C(=O)OC(C)(C)C | 51 | nt | nt
CCCCNc1c(-c2ccc(SC3CCCCC3)cc2)nc2cnccn12 | 42 | nt | nt
O=C1C(NS(=O)(=O)c2cccs2)=C(N2CCN(c3cccc(Cl)c3)CC2)C(=O)c2ccccc21 | 58 | nt | nt
Cc1ccc(S(=O)(=O)NCCN2CCOCC2)c(C)c1C | -48* | 3 | 9
Cc1[nH]c(=O)[nH]c(=O)c1S(=O)(=O)Nc1ccc(F)cc1F | -265* | 4 | 7
CCc1ccc(NC2=CC(=O)C(=O)c3ccccc32)cc1 | 92 | nt | nt
C/C(=N/NC(=O)Cc1cc(=O)[nH][nH]1)c1ccc([N+](=O)[O-])cc1 | 55 | nt | nt
CCOC(CNc1ncnc2c1cnn2C)OCC | -143* | 0 | 6
Cc1[nH][nH]c(=O)c1C(c1ccc(-c2cccc(Cl)c2)o1)c1c(C)[nH][nH]c1=O | 87 | nt | nt
COc1cc(CNc2ccc(O)cc2)cc(Br)c1OCc1ccccc1F | 96 | nt | nt
Fc1ccc(F)c(C2=NNC(=Nc3ccccc3F)SC2)c1 | -45* | 5 | 16
O=C(NCC(c1ccc(F)cc1)N1CCOCC1)c1cccnc1Sc1ccccc1 (stereo not given) | -57* | 8 | 12
CC(=O)N(/N=C1\Sc2ccccc2C1=O)c1ccc(C)cc1C | 43 | nt | nt
COc1ccccc1C(CNC(=O)c1cccc(S(=O)(=O)Nc2ccc(C)cc2)c1)N(C)C (stereo not given) | 46 | nt | nt
SMILES | Apaf-1 act | Rh110 interf act | Apaf-1 act conf2
CCN1CCN(Cc2ccc(NC(=O)c3cc(NC(=O)c4cc5cccc(OC)c5o4)cc(OC)c3)cc2C(F)(F)F)CC1 | 63 | nt | nt
O=C(O)c1cccc(NC2=C(N3CCOCC3)C(=O)c3ccccc3C2=O)c1 | 84 | nt | nt
COc1ccc(-c2cn(Cc3ccc4ccccc4c3)nn2)cc1 | -123* | 4 | 8
CCn1nc(C(=O)Nc2ccccc2C)c(Cl)c1Cl | -137* | -2 | 8
O=C1NC(=Nc2ccccc2)S/C1=C/c1cccs1 | -300* | 7 | 15
CCC[C@@H](CN1CCC[C@H]1CN1C(N)=NC[C@H]1C(C)C)N1C[C@@H](Cc2ccccc2)N(CCCC2CCCC2)C1=N | 46 | nt | nt
COc1ccc(/C=N/Nc2cc(C)nc3ccc(OC)cc23)c(OC)c1 | 43 | nt | nt
CS(=O)c1nc(-c2ccc(Br)cc2)cc(-c2ccccc2)c1C#N (stereo not given) | 55 | nt | nt
CCOC(=O)c1ccc(NC2=CC(=O)C(=O)c3ccccc32)cc1 | 72 | nt | nt
Cc1ccc(C(=O)N/C(=C\c2ccc(-c3ccccc3[N+](=O)[O-])o2)C(=O)NCCCN(C)C)cc1 | 56 | nt | nt
CSc1nncc(/C(C)=N\Nc2ccccc2)n1 | 70 | nt | nt
NS(=O)(=O)c1ccc2c(c1)C1C=CCC1C(C1CC=CCC1)N2 (stereo not given) | 47 | nt | nt
Cc1cc(C)n2nc(SC(C)C(=O)N(C)c3ccccc3)nc2n1 (stereo not given) | -54* | 1 | 10
